Source: PubChem BioAssay (several laboratories)
The list is not random: actives were taken first. Their share in the collection is about 2.6%.
VIM-2 inh – inhibitors of Pseudomonas aeruginosa VIM-2 metallo-beta-lactamase; actives 0.89% (n = 290,000); purified VIM-2, nitrocefin hydrolysis, epi-absorbance fluorescence; inhibition, % at 5.6 µM;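 active means inhibition above the mean of all tested compounds plus 3 SD, cutoff set per screening run, cut at about 7.5% in these data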;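 further: red hydrolysis product quenches plate fluorescence so inhibitors raise well fluorescence; 0% = enzyme with DMSO and 100% = DMSO without enzyme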
RanGTP-Impb inh – disruptors of Ran-importin-beta complex formation – biochemical, FRET, CFP-Ran, YFP-importin-beta, homogeneous, primary screen. cell-free CFP-Ran/YFP-importin-beta FRET ratio. inhibition, % (concentration not given with the values). actives 1.1% (n = 300,000). AID 2216;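 active means more than half of the replicate wells show a fall in the fluorescence ratio signal beyond about 16%, limit read from the data, passing the limit was not always enough; inconclusive means exactly half of the replicate wells pass the set limit; inactive means fewer than half of replicates pass the limit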;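 further: 0% = DMSO wells and 100% = Ran loaded with GDP instead of GTP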
IMP-1 inh – blocks Pseudomonas aeruginosa IMP-1 metallo-beta-lactamase. purified IMP-1, nitrocefin hydrolysis, epi-absorbance fluorescence. inhibition, % at 5.6 µM. actives 0.45% (n = 290,000);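 active means inhibition above the mean plus 3 SD of all compounds in the same screening run, cut at about 4.5% in these data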;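 further: 0% = IMP-1 with DMSO and 100% = DMSO wells lacking enzyme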
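Test system: recombinant IMP-1 enzyme, purified / Medium: HEPES buffer pH 7.1 with ZnSO4 and Brij 35 / Doses: single dose, 5.6 µM / Times: 25 °C, 15 min preincubation, 25 min reaction / Detection: Epi-absorbance via hydrolysed-nitrocefin quenching of white-plate fluorescence, 480/530 nm, EDTA stop / Evaluation: percent inhibition from optical density relative to buffer-blank wells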
Runt-SMMHC FRET – Runt domain-CBFb-SMMHC interaction inhibition. Cerulean-Runt/Venus-CBFb-SMMHC FRET ratio 530/480, 1 h. actives 0.74% (n = 220,000). Q01196+Q13951. inhibition, % at 20 µM;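 active means mean inhibition across duplicate retests at 20 µM reaching about 50%, limit read from the data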;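 further: 0% = DMSO wells and 100% = wells with excess untagged CBFb-SMMHC; inhibitors lower the FRET ratio by blocking Runt binding to CBFb-SMMHC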
Target sequence (Q01196 whole entry, looked up, the tested form may be a part): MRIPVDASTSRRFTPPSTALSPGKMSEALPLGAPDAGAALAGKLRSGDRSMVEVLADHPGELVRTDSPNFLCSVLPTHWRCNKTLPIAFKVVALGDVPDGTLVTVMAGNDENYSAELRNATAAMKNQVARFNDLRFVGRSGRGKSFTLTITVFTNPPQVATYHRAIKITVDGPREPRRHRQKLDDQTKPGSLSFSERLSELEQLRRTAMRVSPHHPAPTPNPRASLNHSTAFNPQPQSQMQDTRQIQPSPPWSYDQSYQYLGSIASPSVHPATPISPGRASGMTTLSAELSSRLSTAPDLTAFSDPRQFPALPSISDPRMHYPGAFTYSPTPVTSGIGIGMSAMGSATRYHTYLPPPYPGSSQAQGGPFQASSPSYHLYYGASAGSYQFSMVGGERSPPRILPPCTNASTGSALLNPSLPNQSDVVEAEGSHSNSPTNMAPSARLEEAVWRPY
Target sequence (Q13951 whole entry, looked up, the tested form may be a part): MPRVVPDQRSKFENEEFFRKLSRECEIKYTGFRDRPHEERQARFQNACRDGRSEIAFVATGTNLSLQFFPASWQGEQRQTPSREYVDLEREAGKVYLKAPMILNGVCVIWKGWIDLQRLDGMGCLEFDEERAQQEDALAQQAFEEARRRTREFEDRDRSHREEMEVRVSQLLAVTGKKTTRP
Runt-CBFb FRET – inhibitors of human RUNX1 Runt domain binding to CBFb; Q01196+Q13951; Cerulean-Runt/Venus-CBFb FRET ratio 530/480, 1 h; inhibition, % at 20 µM; actives 0.46% (n = 220,000);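 active means inhibition over about 50% at 20 µM in the single-dose screen, limit read from the data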;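 further: 0% = DMSO wells and 100% = excess unlabeled CBFb competitor control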
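test system = Cerulean-tagged RUNX1 Runt domain (FRET donor) fusion protein | reagent = Venus-CBFb binding partner, 100 nM | incubation = protein complex preformed 1 h, compound exposure 1 h, room temperature, dark | detection = FRET fluorescence | read-out basis = loss of energy transfer signal | controls = 5 µM unlabeled CBFb as full-inhibition high control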
The depositor's hits bear a star.

`COc1cccc(C2C(C#N)=C(C)NC3=C2C(=O)CC(C)(C)C3)c1` (stereo not drawn) gave VIM-2 inh -3.6, RanGTP-Impb inh 1.8, IMP-1 inh -2.7, Runt-SMMHC FRET 55.0* and Runt-CBFb FRET 16.6.
O=C1NC(=S)N/C1=C\c1ccc(Oc2ccc(C(F)(F)F)cc2[N+](=O)[O-])c(Cl)c1 was read as VIM-2 inh -3.1, RanGTP-Impb inh -0.9, IMP-1 inh -1.5, Runt-SMMHC FRET -0.7 and Runt-CBFb FRET 2.4.
For C/C(=N/NC(=O)c1cccs1)c1c(C)[nH]n(-c2nc3ccccc3s2)c1=O the results were VIM-2 inh -1.4, RanGTP-Impb inh -6.9, IMP-1 inh -3.2, Runt-SMMHC FRET 98.2* and Runt-CBFb FRET 44.8.
COc1cc(OC)c(/C=N/NC(=O)c2ccc(Cn3nc([N+](=O)[O-])cc3C)cc2)c(OC)c1 was read as VIM-2 inh -0.9, RanGTP-Impb inh 1.6, IMP-1 inh -1.7, Runt-SMMHC FRET 5.0 and Runt-CBFb FRET 4.1.
For CC1CC1c1ccc(/C=C(\C#N)C(=O)Nc2cccc(Cl)c2Cl)o1 (stereo not drawn) the results were VIM-2 inh -3.7, RanGTP-Impb inh 40.4*, IMP-1 inh -3.1, Runt-SMMHC FRET -111.8 and Runt-CBFb FRET -20.1.
CCOC(=O)c1c(-c2ccccc2)oc2ccc(OC(C)C(=O)O)cc12 (stereo not drawn) was read as VIM-2 inh -0.8, RanGTP-Impb inh 2.2, IMP-1 inh -2.6, Runt-SMMHC FRET -0.7 and Runt-CBFb FRET -1.6.
Screening Cc1cc(=O)oc2cc(OC(C)C(=O)NCc3ccccn3)ccc12 (stereo not drawn) returned VIM-2 inh -4.7, RanGTP-Impb inh 6.2 and IMP-1 inh -1.6.
For O=C(Cn1c2ccccc2c(=O)c2ccccc21)Nc1cccc(F)c1 the results were VIM-2 inh -1.6, RanGTP-Impb inh 59.8*, IMP-1 inh -1.8, Runt-SMMHC FRET 62.8* and Runt-CBFb FRET 75.5*.
`CN(Cc1nccs1)C(=O)C1CCC(=O)N(CCc2ccc(Cl)cc2)C1` (stereo not drawn) gave VIM-2 inh 0.7, RanGTP-Impb inh 0.0 and IMP-1 inh 0.8.
COc1ccc(C(=O)NC2CCCc3ccccc32)cc1[N+](=O)[O-] (stereo not drawn) was read as VIM-2 inh -0.4, RanGTP-Impb inh -1.5 and IMP-1 inh -2.3.
CCSc1nnc2c3cc(CC)ccc3n(C)c2n1 was read as VIM-2 inh 8.2*, RanGTP-Impb inh 1.4 and IMP-1 inh -2.8.
For CCNC(=S)N/N=C/c1cc(C)n(-c2ccc(Cl)cc2)c1C the results were VIM-2 inh -5.1, RanGTP-Impb inh 0.9, IMP-1 inh -4.5, Runt-SMMHC FRET 4.5 and Runt-CBFb FRET -0.3.
`Cc1ccc2nc3c(cc(C(=O)NCCc4ccccc4)c(=N)n3CCCN3CCOCC3)c(=O)n2c1` gave VIM-2 inh 9.6*, RanGTP-Impb inh 168.1* and IMP-1 inh -3.3.
`Cc1cccn2c(=O)c3cc(C(=O)NC4CCCC4)c(=N)n(Cc4ccc(F)cc4)c3nc12` gave VIM-2 inh 0.5, RanGTP-Impb inh 178.3* and IMP-1 inh 0.1.
For COc1ccc(C2(C)NC(=O)N(CC(=O)Nc3ccc(C)cc3Br)C2=O)cc1OC (stereo not drawn) the results were VIM-2 inh -0.2, RanGTP-Impb inh 8.2 and IMP-1 inh -1.0.
Screening CC1CC(C)CN(CCCNC(=O)Cn2cccc2C(=O)c2ccccc2)C1 (stereo not drawn) returned VIM-2 inh 1.0, RanGTP-Impb inh 1.9 and IMP-1 inh 3.3.
Screening Cc1ccc(CCC(=O)Nc2ccc(C#N)cc2)o1 returned VIM-2 inh -1.7, RanGTP-Impb inh -0.6 and IMP-1 inh -4.3.
Cc1cc(/C=C2\SC(=Nc3ccccc3)NC2=O)c(C)n1-c1ccc(S(N)(=O)=O)cc1 was read as VIM-2 inh 0.5, RanGTP-Impb inh 20.8*, IMP-1 inh 0.9, Runt-SMMHC FRET -1.6 and Runt-CBFb FRET 0.5.
`COc1ccc(N(C(=O)c2snc(C(N)=O)c2N)C(C(=O)NC2CCCCC2)c2ccc(C)o2)cc1` (stereo not drawn) gave VIM-2 inh -4.8, RanGTP-Impb inh 0.0 and IMP-1 inh -2.8.
`COc1ccc(/C=C/C(=O)N2CCN(C)CC2)cc1S(=O)(=O)N1CCCCC1` gave VIM-2 inh -1.8, RanGTP-Impb inh 76.7*, IMP-1 inh -1.9, Runt-SMMHC FRET 2.1 and Runt-CBFb FRET 1.8.
CC(C)Cn1nc(NC(=O)c2cccs2)c2cc3ccccc3nc21 was read as VIM-2 inh 0.5, RanGTP-Impb inh 63.9*, IMP-1 inh -0.3, Runt-SMMHC FRET 56.8* and Runt-CBFb FRET 33.5.
Screening CCOC(=O)c1c(CN(C)C)n(-c2ccc(C)cc2)c2cc(Br)c(O)cc12 returned VIM-2 inh 8.4*, RanGTP-Impb inh -1.1, IMP-1 inh -2.9, Runt-SMMHC FRET 6.2 and Runt-CBFb FRET 0.8.
`Cc1cccc(N2CC(C(=O)Nc3ccc4c(c3)OCCO4)CC2=O)c1C` (stereo not drawn) gave VIM-2 inh -1.1, RanGTP-Impb inh -0.9 and IMP-1 inh -1.1.
For O=C(C1CCCN(S(=O)(=O)c2ccc(Br)cc2)C1)N1CCN(Cc2ccccc2)CC1 (stereo not drawn) the results were VIM-2 inh 2.9, RanGTP-Impb inh 3.1 and IMP-1 inh 1.0.
For CC1CCCN(C2=C(NS(=O)(=O)c3ccc(Br)cc3)C(=O)c3ccccc3C2=O)C1 (stereo not drawn) the results were VIM-2 inh 10.6*, RanGTP-Impb inh 4.7 and IMP-1 inh 1.4.
Screening CCOC(=O)N1CCN(C(=O)Cn2nc(C)c3sc4ccccc4c3c2=O)CC1 returned VIM-2 inh 2.5, RanGTP-Impb inh inconclusive, IMP-1 inh -2.5, Runt-SMMHC FRET -5.2 and Runt-CBFb FRET 0.5.
For CC(C)Cn1c(=O)c2c(nc3n2CC(C)CN3Cc2ccccc2)n(C)c1=O (stereo not drawn) the results were VIM-2 inh 4.2, RanGTP-Impb inh -0.8 and IMP-1 inh -3.4.
`COC(=O)C1=CN(c2cc(C)cc(C)c2)C=C(C(=O)OC)C1c1ccc(OC)c(O)c1` gave VIM-2 inh -4.6, RanGTP-Impb inh -2.0 and IMP-1 inh -3.3.
CCc1nnc(NC(=O)c2sc3nc4c(cc3c2N)CCCCCC4)s1 was read as VIM-2 inh -1.5, RanGTP-Impb inh 8.3, IMP-1 inh -2.4, Runt-SMMHC FRET 61.4* and Runt-CBFb FRET 29.8.
For Cc1ccc2[nH]c3c(NCCN4CCOCC4)ncnc3c2c1 the results were VIM-2 inh 4.1, RanGTP-Impb inh 0.7, IMP-1 inh 0.7, Runt-SMMHC FRET 0.6 and Runt-CBFb FRET -1.0.
C=CCOc1ccc(C2OC34CCCCC3C(C#N)(C#N)C2(C#N)C(=N)O4)cc1 (stereo not drawn) was read as VIM-2 inh -0.3, RanGTP-Impb inh 46.0*, IMP-1 inh -4.4, Runt-SMMHC FRET 50.1* and Runt-CBFb FRET 27.3.
For O=C(CCN1C(=O)/C(=C/c2ccccc2Cl)SC1=S)NN1CCOCC1 the results were VIM-2 inh 3.6, RanGTP-Impb inh 3.5 and IMP-1 inh 4.5*.
`Cc1cccc(CSc2ccc(-c3ccco3)nn2)c1` gave VIM-2 inh -2.9, RanGTP-Impb inh -1.3, IMP-1 inh -3.4, Runt-SMMHC FRET 34.0 and Runt-CBFb FRET 43.5.
Screening C#CCSc1nc(N)c2c(n1)OC(N)=C(C#N)C2c1cccnc1 (stereo not drawn) returned VIM-2 inh 0.1, RanGTP-Impb inh 60.5*, IMP-1 inh -2.9, Runt-SMMHC FRET 3.0 and Runt-CBFb FRET 0.2.
